From ChEMBL document CHEMBL1131185, “Syntheses of new isodethiaazacephems as potent antibacterial agents” (1998)
In brackets after ≈: the same amount, converted by molar mass.

Key:
Klebsiella pneumoniae = assay: In Vitro minimal inhibitory concentration against Klebsiella pneumoniae (NCTC 418); type: functional
Procedure, shortened: (§1)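 Serial broth dilution in heart infusion broth. Inoculum was a 10^-4 dilution of an overnight culture. Seeded antibiotic-containing tubes were incubated 37 °C for 20 h. […] Values are the average of triplicate determinations.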

Pseudomonas aeruginosa = assay: In Vitro minimal inhibitory concentration against Pseudomonas aeruginosa (1101-75); type: functional; procedure, shortened: as §1
Escherichia coli = assay: In Vitro minimal inhibitory concentration against Escherichia coli (ATCC 39188); type: functional; procedure, shortened: as §1
Staphylococcus aureus = assay: In Vitro minimal inhibitory concentration against Staphylococcus aureus (FDA 209P); type: functional; procedure, shortened: as §1
Salmonella typhi = assay: In Vitro minimal inhibitory concentration against Salmonella typhi (O-901); type: functional, Salmonella enterica subsp. enterica serovar Typhi; settings: Salmonella enterica
Procedure, shortened: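 Serial broth dilution MIC. Inoculum: overnight culture diluted 10^-4 in heart infusion broth. Seeded antibiotic-containing broth tubes incubated 20 h at 37 °C. MIC is the lowest concentration preventing visible growth. Concentrations tested up to 128 μg/mL. Values are the average of triplicate determinations.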

In the case of `CC1=C(C(=O)O)N2C(=O)[C@@H](NC(=O)Cc3ccccc3)[C@H]2SC1`, the MIC (Klebsiella pneumoniae) is reported as 2.98 µg/mL (≈ 8.97 µM), the MIC (Pseudomonas aeruginosa) is reported as 100 µg/mL (≈ 301 µM) and the MIC (Escherichia coli) is reported as 13.1 µg/mL (≈ 39.5 µM). The MIC (Staphylococcus aureus) was 0.64 µg/mL (≈ 1.93 µM) and the MIC (Salmonella typhi) was 24.5 µg/mL (≈ 73.7 µM).

`CS(=O)(=O)C1(C(=O)O)C(=O)NC[C@@H]2[C@H](NC(=O)Cc3ccccc3)C(=O)N21` (stereo not given in full) gave an MIC (Klebsiella pneumoniae) of 51 µg/mL (≈ 129 µM), an MIC (Pseudomonas aeruginosa) of 120 µg/mL (≈ 303 µM) and an MIC (Escherichia coli) of 97.2 µg/mL (≈ 246 µM). For the same compound, the MIC (Staphylococcus aureus) was 48.5 µg/mL (≈ 123 µM) and the MIC (Salmonella typhi) was 65.3 µg/mL (≈ 165 µM).

`O=C(Cc1ccccc1)N[C@@H]1C(=O)N2C(C(=O)O)=C(OS(=O)(=O)C(F)(F)F)NC[C@H]12` (racemic) gave an MIC (Klebsiella pneumoniae) of 0.24 µg/mL (≈ 0.534 µM), an MIC (Pseudomonas aeruginosa) of 1.15 µg/mL (≈ 2.56 µM) and an MIC (Escherichia coli) of 0.09 µg/mL (≈ 0.2 µM). It also gave an MIC (Staphylococcus aureus) of 0.01 µg/mL (≈ 0.0223 µM) and an MIC (Salmonella typhi) of 0.68 µg/mL (≈ 1.51 µM).

With `O=C(Cc1ccccc1)N[C@@H]1C(=O)N2C(C(=O)O)=C(O)NC[C@H]12` (racemic) the MIC (Klebsiella pneumoniae) was > 128 µg/mL, the MIC (Pseudomonas aeruginosa) was > 128 µg/mL and the MIC (Escherichia coli) was 94.7 µg/mL (≈ 298 µM). The MIC (Staphylococcus aureus) was 29.5 µg/mL (≈ 93 µM) and the MIC (Salmonella typhi) was > 128 µg/mL.

`CS(=O)(=O)C1=C(O)NC[C@@H]2[C@H](NC(=O)Cc3ccccc3)C(=O)N12` (racemic) was tested, and the MIC (Klebsiella pneumoniae) was > 128 µg/mL, the MIC (Pseudomonas aeruginosa) was > 128 µg/mL and the MIC (Escherichia coli) was > 128 µg/mL. The MIC (Staphylococcus aureus) was > 128 µg/mL and the MIC (Salmonella typhi) was > 128 µg/mL.

In the case of `CS(=O)(=O)OC1=C(C(=O)OCc2ccccc2)N2C(=O)[C@@H](NC(=O)Cc3ccccc3)[C@H]2CN1` (racemic), the MIC (Klebsiella pneumoniae) is reported as > 128 µg/mL, the MIC (Pseudomonas aeruginosa) is reported as > 128 µg/mL and the MIC (Escherichia coli) is reported as > 128 µg/mL. The MIC (Staphylococcus aureus) was > 128 µg/mL and the MIC (Salmonella typhi) was > 128 µg/mL.

With `O=C(Cc1ccccc1)N[C@@H]1C(=O)N2C(C(=O)OCc3ccccc3)=C(OS(=O)(=O)C(F)(F)F)NC[C@H]12` (racemic) the MIC (Klebsiella pneumoniae) was > 128 µg/mL, the MIC (Pseudomonas aeruginosa) was > 128 µg/mL and the MIC (Escherichia coli) was > 128 µg/mL. For the same compound, the MIC (Staphylococcus aureus) was > 128 µg/mL and the MIC (Salmonella typhi) was > 128 µg/mL.

For `CS(=O)(=O)OC1=C(C(=O)O)N2C(=O)[C@@H](NC(=O)Cc3ccccc3)[C@H]2CN1` (racemic), the MIC (Klebsiella pneumoniae) was 0.68 µg/mL (≈ 1.72 µM), the MIC (Pseudomonas aeruginosa) was 4.38 µg/mL (≈ 11.1 µM) and the MIC (Escherichia coli) was 0.95 µg/mL (≈ 2.4 µM). The MIC (Staphylococcus aureus) was 0.07 µg/mL (≈ 0.177 µM) and the MIC (Salmonella typhi) was 1.2 µg/mL (≈ 3.03 µM).

With `CO/N=C(\C(=O)N[C@@H]1C(=O)N2C(C(=O)O)=C(COC(C)=O)CS[C@H]12)c1csc(N)n1` [CEFOTAXIME] the MIC (Klebsiella pneumoniae) was 10.2 µg/mL (≈ 22.5 µM), the MIC (Pseudomonas aeruginosa) was 62.4 µg/mL (≈ 137 µM) and the MIC (Escherichia coli) was 0.25 µg/mL (≈ 0.549 µM). The MIC (Staphylococcus aureus) was 0.08 µg/mL (≈ 0.176 µM) and the MIC (Salmonella typhi) was 20.3 µg/mL (≈ 44.6 µM).

`CC1(C)S[C@@H]2[C@H](NC(=O)Cc3ccccc3)C(=O)N2[C@H]1C(=O)O` [PENICILLIN G] was tested, and the MIC (Klebsiella pneumoniae) was > 128 µg/mL, the MIC (Pseudomonas aeruginosa) was > 128 µg/mL and the MIC (Escherichia coli) was 2.3 µg/mL (≈ 6.88 µM). The MIC (Staphylococcus aureus) was 0.4 µg/mL (≈ 1.2 µM) and the MIC (Salmonella typhi) was > 128 µg/mL.
